Data set [1] concerns the target T1, P. aeruginosa MetRS (Pseudomonas aeruginosa, UniProt Q9HYC7).
T1 sequence (Q9HYC7 1-677): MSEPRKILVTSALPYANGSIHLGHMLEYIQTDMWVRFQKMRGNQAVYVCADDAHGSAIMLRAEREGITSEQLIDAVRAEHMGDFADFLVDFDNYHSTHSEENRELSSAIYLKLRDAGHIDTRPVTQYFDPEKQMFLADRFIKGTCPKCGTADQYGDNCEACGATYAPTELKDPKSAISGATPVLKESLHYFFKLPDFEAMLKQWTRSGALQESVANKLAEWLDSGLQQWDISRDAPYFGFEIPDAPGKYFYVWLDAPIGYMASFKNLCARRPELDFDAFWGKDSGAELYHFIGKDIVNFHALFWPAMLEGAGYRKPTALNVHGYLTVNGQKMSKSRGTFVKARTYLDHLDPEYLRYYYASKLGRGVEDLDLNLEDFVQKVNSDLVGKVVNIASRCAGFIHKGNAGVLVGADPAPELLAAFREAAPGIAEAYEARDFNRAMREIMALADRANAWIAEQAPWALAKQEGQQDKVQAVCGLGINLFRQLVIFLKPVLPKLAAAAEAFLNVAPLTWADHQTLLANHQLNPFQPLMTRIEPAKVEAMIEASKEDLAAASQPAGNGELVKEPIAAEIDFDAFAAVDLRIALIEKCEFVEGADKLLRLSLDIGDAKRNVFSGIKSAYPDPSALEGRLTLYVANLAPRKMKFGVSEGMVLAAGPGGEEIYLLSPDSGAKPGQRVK
Briefly: tRNA aminoacylation assay in SPA format. It is filed as biochemical.

The target in data set [2] is T1, P. aeruginosa MetRS.
In data set [3] the test system is E. coli MetRS. Particulars: cited from earlier work.
Data set [4] concerns E. faecalis (ATCC 29212). Briefly: MIC, broth microdilution. Type of data set: cell-based, Enterococcus faecalis. A general note: Dilution methods test growth across graded concentrations, often in twofold steps.
Data set [5] concerns H. influenzae (ATCC 49766). Briefly: MIC, broth microdilution. It is filed as cell-based, Haemophilus influenzae.
For data set [6], the system named is P. aeruginosa (hypersensitive). Briefly: MIC, broth microdilution. Type of data set: cell-based, Pseudomonas aeruginosa. The note with it: P. aeruginosa hypersensitive strain (ATCC 35151). Put shortly:
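Broth microdilution per CLSI guideline M7-A7, read as MIC in μg/ml. Hypersensitive strain ATCC 35151 was a gift. Compound stocks were 10 mM in DMSO. Three separate sets of assays were run. MIC QC and culture purity were checked with antibiotics specific to each strain, using Etest QC ranges.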

The subject of data set [7] is S. aureus (ATCC 29213). Briefly: MIC, broth microdilution. It is filed as cell-based, Staphylococcus aureus.
Data set [8] concerns H. influenzae. Briefly: Time-kill study. It is filed as cell-based, Haemophilus influenzae. Particulars: 4×MIC. Put shortly: (§1)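 Time-kill following CLSI document M26-A. Growth media were Haemophilus Test Broth and Trypticase Soy Broth. Cultures with compound were sampled at 0, 2, 4, 6 and 24 h and plated for CFU counts. Controls had no compound but an equal amount of DMSO.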

Data set [9] relates to S. aureus. Briefly: Time-kill study. Type of data set: cell-based, Staphylococcus aureus. Particulars: 4×MIC. Put shortly:
as §1

Data set [10] relates to human embryonic kidney 293 cells (HEK-293). Briefly: MTT cytotoxicity assay. It is filed as cell-based.
Data set [11] addresses T1, P. aeruginosa MetRS. Briefly: Binding mode. It is filed as biochemical. The note with it: for competition with methionine for binding MetRS: 25-300 μM methionine, 2.5 mM ATP; for competition with ATP for binding MetRS: 25-1000 μM ATP, 75 μM methionine.
Substrate in data set [12]: CSCC[C@H](N)C(=O)O
Briefly: purified protein, by the assay type. The note with it: other: substrate methionine, ATP 2 mM; pH 7.5; 37.0 °C.

Substrate in data set [13]: Nc1ncnc2c1ncn2[C@@H]1O[C@H](COP(=O)(O)OP(=O)(O)OP(=O)(O)O)[C@@H](O)[C@H]1O
Briefly: purified protein, by the assay type. The note with it: other: substrate ATP, methionine 2 mM; pH 7.5; 37.0 °C.

Values after ≈ are worked out from the molar mass of the structure shown. Read-outs that look alike come from different tables or passages of the source.

What is called IC50 is the midpoint of a concentration-inhibition curve. Higher therefore signals weaker potency. In turn, `O=c1cc(-c2cc(O)c(O)c(O)c2)oc2cc(O)cc(O)c12` [hieracin] gave an IC50 in data set [1] of 8.3 µM. This lies in the single-digit micromolar range.
Usually Km stands for the concentration of substrate that gives half-maximal velocity. Take `Nc1ncnc2c1ncn2[C@@H]1O[C@H](COP(=O)(O)OP(=O)(O)OP(=O)(O)O)[C@@H](O)[C@H]1O` [ATP, Adenosine triphosphate]: the kcat in data set [2] (substrate ATP) was 24.2 s⁻¹. Moreover, in data set [3] (E. coli MetRS with ATP), the Michaelis constant (Km) is 528 µM and the kcat is 74 µM.
`CC1(C)C=Cc2c(c3c(c4c(=O)c(-c5ccc(O)c(O)c5)coc24)OC(C)(C)CC3)O1` [Isopomiferin, isopomiferin] yielded an IC50 in data set [1] (aminoacylation, 0.1 μM MetRS, compound 200 to 0.4 μM) of 70 µM. Besides, the MIC was 32 µg/mL (≈ 76.1 µM) in data set [4], “Moderate activity” in data set [5], 16 µg/mL (≈ 38.1 µM) in data set [6] and 32 µg/mL (≈ 76.1 µM) in [7]. In addition, the “mode of inhibition (time-kill)” value in data set [8] (0-24 h) is “bacteriostatic”; in [9] (0-24 h), “bactericidal”. The “decrease of colony forming units compared to the control” value in data set [8] (during 24 h) is 2 to 5 log10 CFU. The CFUs in time-kill entry in [9] (first six hours of growth) is listed as “no CFUs were observed”. In data set [10], the “CC50 relative to that of staurosporine” value is recorded as 10,000 fold. The figures for the “competition with methionine for binding MetRS” value in data set [11] and in data set [11] (listed as BM01C11) were “not observed to compete” and “did not compete”, respectively. The “competition with ATP for binding MetRS” value was “not observed to compete” in [11] and “did not compete” in [11] (listed as BM01C11). Also, in data set [11] (IC50 constant as ATP or methionine increased), the form of inhibition entry is “non-competitive”.
In the case of `CSCC[C@H](N)C(=O)O` [Methionine], the kcat in data set [2] (substrate methionine) was 37.2 s⁻¹. Moreover, in data set [3] (E. coli MetRS with methionine), the Michaelis-Menten constant (Km) is 21 µM and the kcat is 74 µM.

B1: P. aeruginosa MetRS (Pseudomonas aeruginosa PAO1) (protein)
chain: T1 sequence (Q9HYC7 1-677)
With B1, in data set [12], the Km turned out to be 35 µM, the kcat was found to be 37.2 s⁻¹ and the kcat/Km was 1.1 µM/s. Further, in data set [13], the Km came to 515 µM, the kcat amounted to 24.2 s⁻¹ and the kcat/Km was determined as 0.05 µM/s.

Source of the values: publication PMC5788008 (Current drug discovery technologies, 2017).
